ChEMBL document CHEMBL1687861, “Comazaphilones A-F, azaphilone derivatives from the marine sediment-derived fungus Penicillium commune QSD-17” (J Nat Prod, 2011)
Values after ≈ are worked out from the molar mass of the structure shown. Active and inactive are the calls of the source. The rule behind the calls is not given here.

Columns and labels:
[1] = tested on: Pseudomonas fluorescens; experiment: Antimicrobial activity against Pseudomonas fluorescens after 18 hrs by broth microdilution method; assay type: functional
Method in brief: (§1)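 Broth microdilution MIC; inoculum 5 × 10^5 cfu/mL; compounds tested over 1024-1 μg/mL; plates incubated 18 h at 35 °C in ambient air; MIC taken as the read-out after incubation.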

[2] = tested on: Pseudomonas aeruginosa; experiment: Antimicrobial activity against Pseudomonas aeruginosa after 18 hrs by broth microdilution method; assay type: functional; method in brief: as §1
[3] = tested on: SW1990; experiment: Cytotoxicity against human SW1990 cells; assay type: functional, cell-based
[4] = tested on: Candida albicans; experiment: Antimicrobial activity against Candida albicans after 18 hrs by broth microdilution method; assay type: functional; method in brief: as §1
[5] = tested on: Staphylococcus aureus; experiment: Antimicrobial activity against methicillin-resistant Staphylococcus aureus after 18 hrs by broth microdilution method; assay type: functional
Method in brief: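 Broth microdilution MIC. Inoculum 5 × 10^5 cfu/mL. Concentration range 1024-1 μg/mL. Plates incubated 18 h at 35 °C in ambient air. The MIC was read at the end of incubation.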

[6] = tested on: Bacillus subtilis; experiment: Antimicrobial activity against Bacillus subtilis after 18 hrs by broth microdilution method; assay type: functional; method in brief: as §1
[7] = tested on: NCI-H460; experiment: Cytotoxicity against human NCI-H460 cells; assay type: functional, cell-based
[8] = tested on: SMMC-7721; experiment: Cytotoxicity against human SMMC7721 cells; assay type: functional, cell-based
[9] = tested on: MCF7; experiment: Cytotoxicity against human MCF7 cells; assay type: functional, cell-based
[10] = tested on: HeLa; experiment: Cytotoxicity against human HeLa cells; assay type: functional, cell-based
[11] = tested on: DU-145; experiment: Cytotoxicity against human DU145 cells; assay type: functional, cell-based
[12] = tested on: HepG2; experiment: Cytotoxicity against human HepG2 cells; assay type: functional, cell-based

Molecule: C/C=C/C1=CC2=C(CO1)C(=O)[C@](C)(O)[C@H](OC(=O)c1c(C)cc(O)c(O)c1OC)C2 [COMAZAPHILONE E]
- MIC [1]: 32 µg/mL (≈ 76.8 µM)
- MIC [2]: > 256 µg/mL
- IC50 [3]: 26 µM
- MIC [4]: > 256 µg/mL
- MIC [5]: > 256 µg/mL
- MIC [6]: 16 µg/mL (≈ 38.4 µM)

Molecule: CC1(C)S[C@@H]2[C@H](NC(=O)[C@H](N)c3ccccc3)C(=O)N2[C@H]1C(=O)O [AMPICILLIN]
- MIC [1]: 4 µg/mL (≈ 11.4 µM)
- MIC [2]: 2 µg/mL (≈ 5.72 µM)
- MIC [5]: 8 µg/mL (≈ 22.9 µM)
- MIC [6]: 4 µg/mL (≈ 11.4 µM)

Molecule: CCCC1=CC2=C(CO1)C(=O)[C@](C)(OC(=O)c1c(C)cc(O)c(O)c1OC)[C@H](O)C2 [COMAZAPHILONE B]
- MIC [1]: 128 µg/mL (≈ 306 µM)
- MIC [2]: > 256 µg/mL
- Activity [7]: inactive
- Activity [8]: inactive
- Activity [9]: inactive
- Activity [10]: inactive
- Activity [11]: inactive
- MIC [4]: > 256 µg/mL
- MIC [5]: 128 µg/mL (≈ 306 µM)
- MIC [6]: 64 µg/mL (≈ 153 µM)
- Activity [12]: inactive

Molecule: CCCC1=CC2=C(CO1)C(=O)[C@](C)(O)[C@H](OC(=O)c1c(C)cc(O)c(O)c1OC)C2 [COMAZAPHILONE F]
- MIC [1]: 64 µg/mL (≈ 153 µM)
- MIC [2]: > 256 µg/mL
- IC50 [3]: 53 µM
- MIC [4]: > 256 µg/mL
- MIC [5]: 128 µg/mL (≈ 306 µM)
- MIC [6]: 128 µg/mL (≈ 306 µM)

Molecule: C/C=C/C1=CC2=C(CO1)C(=O)[C@](C)(O)[C@H](OC(=O)c1c(C)cc(O)cc1O)C2 [COMAZAPHILONE D]
- MIC [1]: 16 µg/mL (≈ 41.4 µM)
- MIC [2]: > 256 µg/mL
- IC50 [3]: 51 µM
- MIC [4]: > 256 µg/mL
- MIC [5]: 32 µg/mL (≈ 82.8 µM)
- MIC [6]: > 256 µg/mL

Molecule: C/C=C/C1=CC2=C(CO1)C(=O)[C@](C)(OC(=O)c1c(C)cc(O)c(O)c1OC)[C@H](O)C2 [COMAZAPHILONE C]
- MIC [1]: 64 µg/mL (≈ 154 µM)
- MIC [2]: > 256 µg/mL
- Activity [7]: inactive
- Activity [8]: inactive
- Activity [9]: inactive
- Activity [10]: inactive
- Activity [11]: inactive
- MIC [4]: > 256 µg/mL
- MIC [5]: 16 µg/mL (≈ 38.4 µM)
- MIC [6]: 32 µg/mL (≈ 76.8 µM)
- Activity [12]: inactive

Molecule: NYSTATIN
- MIC [4]: 2 µM

Molecule: O=c1[nH]cc(F)c(=O)[nH]1 [FLUOROURACIL]
- IC50 [3]: 120 µM

Molecule: CCCC1=CC2=C(CO1)C(=O)[C@](C)(OC(=O)c1c(C)cc(O)cc1OC)[C@H](O)C2 [COMAZAPHILONE A]
- MIC [1]: > 256 µg/mL
- MIC [2]: > 256 µg/mL
- Activity [7]: inactive
- Activity [8]: inactive
- Activity [9]: inactive
- Activity [10]: inactive
- Activity [11]: inactive
- MIC [4]: > 256 µg/mL
- MIC [5]: > 256 µg/mL
- MIC [6]: > 256 µg/mL
- Activity [12]: inactive
